# In ChEMBL document CHEMBL1143668, “Reversal of P-glycoprotein-mediated multidrug resistance by sipholane triterpenoids” (J Nat Prod, 2007):
# Tests used:
# Type in all cases: functional, cell-based
# [1] = Cytotoxicity against KB-3-1 cells after 68 hrs by MTT assay; conditions: Homo sapiens, KB 3-1, 68 h
# How it was run: (§1)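 Human epidermoid carcinoma KB-3-1 (parental) and sublines: KB/MRP1 (MRP1 cDNA-transfected), KB-CV60 (kept in 1 μg/mL cepharanthine + 60 ng/mL vincristine), KB-C2 (kept in 2 μg/mL colchicine). DMEM with 10% bovine serum, 37 °C, 5% CO₂. Seeded at 4×10^4 (KB-3-1), 5×10^4 (KB/MRP1) or 7.5×10^4 cells/mL (KB-CV60, KB-C2). Compound dilution series for 68 h, then MTT 4 h. Formazan dissolved in DMSO, A570. IC50 from survival curves by the Bliss method.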
# KB = experiment: Cytotoxicity against KB cells expressing MRP1 after 68 hrs by MTT assay; conditions: Homo sapiens; how it was run: as §1
# [2] = Cytotoxicity against KB-CV60 cells expressing MRP1 after 68 hrs by MTT assay; conditions: Homo sapiens, KB-CV60, 68 h; how it was run: as §1
# [3] = Cytotoxicity against KB-C2 cells overexpressing P-gp after 68 hrs by MTT assay; conditions: Homo sapiens, KB-C2, 68 h; how it was run: as §1
# KB 3-1 = experiment: Reversal of P-gp-mediated multidrug resistance to Cytotoxicity of colchicine against human KB-3-1 cells at 5 uM after 68 hrs by MTT assay; conditions: KB 3-1, 68 h
# How it was run: (§2)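 KB-3-1 seeded at 4×10^4 cells/mL, KB-C2 at 7.5×10^4 cells/mL (KB-C2 kept in 2 μg/mL colchicine). MTT added for 4 h, DMSO solubilization, A570. IC50 by the Bliss method. Fold-resistance = IC50 / colchicine IC50 in KB-3-1. Mean ± SD, three independent experiments in triplicate.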
# [4] = Reversal of P-gp-mediated multidrug resistance to Cytotoxicity of colchicine against human KB-C2 cells at 5 uM after 68 hrs by MTT assay; conditions: KB-C2, 68 h; how it was run: as §2
Structure (SMILES),IC50 [1],IC50 (KB),IC50 [2],IC50 [3],IC50 (KB 3-1),IC50 [4]
CC1(C)C(CC[C@@H]2[C@@]3(C)CC[C@@H](O)C(C)(C)O[C@@H]3CC[C@]2(C)O)C(C=O)=CCC2C1CC[C@@]2(C)O (stereo partly drawn),> 50 µM,> 50 µM,> 50 µM,> 50 µM,0.005 µM,2.85 µM
CC1(C)O[C@@H]2CC[C@](C)(O)[C@H](CCC3C(C=O)=CCC4C(CC[C@@]4(C)O)C3(C)C)[C@@]2(C)CCC1=O (stereo partly drawn),> 50 µM,> 50 µM,> 50 µM,> 50 µM,0.0056 µM,6.32 µM
CC1(C)O[C@@H]2CC[C@](C)(O)[C@H](CCC3C(CO)=CCC4C(CC[C@@]4(C)O)C3(C)C)[C@@]2(C)CCC1=O (stereo partly drawn),> 50 µM,> 50 µM,> 50 µM,> 50 µM,0.0063 µM,6 µM
CC1(C)C(CC[C@@H]2[C@@]3(C)CC[C@@H](O)C(C)(C)O[C@@H]3CC[C@]2(C)O)C(CO)=CCC2C1CC[C@@]2(C)O (stereo partly drawn) [28-HYDROXYSIPHOLENOL A],> 50 µM,> 50 µM,> 50 µM,> 50 µM,0.0059 µM,5.07 µM
CC1=CCC2C(CC[C@@]2(C)O)C(C)(C)C1CC[C@@H]1[C@@]2(C)CC[C@@H](O)C(C)(C)O[C@@H]2CC[C@]1(C)O (stereo partly drawn) [SIPHOLENOL A],> 50 µM,> 50 µM,> 50 µM,> 50 µM,0.005 µM,0.21 µM
CC1(C)O[C@@H]2CC[C@](C)(O)[C@H](CC[C@@]34O[C@]3(C)[C@H](O)CC3C(CC[C@@]3(C)O)C4(C)C)[C@@]2(C)CC[C@H]1O (stereo partly drawn) [SIPHOLENOL I],> 50 µM,> 50 µM,> 50 µM,> 50 µM,0.0086 µM,2.87 µM
CC1=CCC2C(CC[C@@]2(C)O)C(C)(C)C1CC[C@@H]1[C@@]2(C)CCC(=O)C(C)(C)O[C@@H]2CC[C@]1(C)O (stereo partly drawn) [SIPHOLENONE A],> 50 µM,> 50 µM,> 50 µM,> 50 µM,0.0052 µM,0.93 µM
CC1=C(CC[C@@H]2[C@@]3(C)CC[C@@H](O)C(C)(C)O[C@@H]3CC[C@]2(C)O)[C@](C)(C/C=C/C(C)(C)O)[C@H](O)CC1 [SIPHONELLINOL C],> 50 µM,> 50 µM,> 50 µM,> 50 µM,0.0078 µM,1.48 µM
